Measured values from article PMC7246176 (Nature chemical biology, 2020).
Read-outs that look alike come from different tables or passages of the source.

Assays:
[1] = tested on: PANFR0172_T2; test: Patient-derived pancreatic organoid viability, PANFR0172_T2; type: cell-based, human; conditions: read-out: PANFR0172_T2 3D organoid culture IC50
Summary of the method: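 Patient-derived PDAC organoids were dissociated to single cells and plated at 1000 viable cells/well in complete organoid medium with 10% Matrigel, in ultra-low-attachment 384-well plates. After 24 h, compound was added by digital dispenser, then 7 days incubation. Read-out was CellTiter-Glo 3D luminescence after 1 h shaking at room temperature, normalized to DMSO wells for each culture.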

[2] = biological target: T1, DCLK1 (Homo sapiens, UniProt O15075); test: DCLK1 KINOMEscan binding assay
T1 sequence (O15075 1-740): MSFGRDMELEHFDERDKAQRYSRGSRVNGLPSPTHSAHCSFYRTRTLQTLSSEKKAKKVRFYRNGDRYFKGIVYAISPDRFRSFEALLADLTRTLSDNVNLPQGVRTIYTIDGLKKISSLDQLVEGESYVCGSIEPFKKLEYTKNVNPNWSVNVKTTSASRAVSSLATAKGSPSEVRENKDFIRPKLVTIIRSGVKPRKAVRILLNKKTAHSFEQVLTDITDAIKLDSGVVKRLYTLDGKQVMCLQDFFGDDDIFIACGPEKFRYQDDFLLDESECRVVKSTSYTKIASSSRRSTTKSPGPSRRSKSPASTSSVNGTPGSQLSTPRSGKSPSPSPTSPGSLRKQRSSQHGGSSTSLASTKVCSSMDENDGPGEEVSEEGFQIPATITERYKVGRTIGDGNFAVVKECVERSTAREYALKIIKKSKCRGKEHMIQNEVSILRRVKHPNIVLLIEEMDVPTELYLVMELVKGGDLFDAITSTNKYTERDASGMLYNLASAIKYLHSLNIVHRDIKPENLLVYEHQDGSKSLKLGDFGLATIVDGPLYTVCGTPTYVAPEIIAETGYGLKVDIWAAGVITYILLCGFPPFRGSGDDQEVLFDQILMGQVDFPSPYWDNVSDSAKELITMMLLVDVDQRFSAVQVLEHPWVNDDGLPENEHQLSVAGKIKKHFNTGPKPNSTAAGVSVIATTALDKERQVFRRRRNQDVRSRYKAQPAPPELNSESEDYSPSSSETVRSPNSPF

[3] = biological target: T2, DCLK2 (Homo sapiens, UniProt Q8N568); test: DCLK2 KINOMEscan binding assay
T2 sequence (Q8N568 1-766): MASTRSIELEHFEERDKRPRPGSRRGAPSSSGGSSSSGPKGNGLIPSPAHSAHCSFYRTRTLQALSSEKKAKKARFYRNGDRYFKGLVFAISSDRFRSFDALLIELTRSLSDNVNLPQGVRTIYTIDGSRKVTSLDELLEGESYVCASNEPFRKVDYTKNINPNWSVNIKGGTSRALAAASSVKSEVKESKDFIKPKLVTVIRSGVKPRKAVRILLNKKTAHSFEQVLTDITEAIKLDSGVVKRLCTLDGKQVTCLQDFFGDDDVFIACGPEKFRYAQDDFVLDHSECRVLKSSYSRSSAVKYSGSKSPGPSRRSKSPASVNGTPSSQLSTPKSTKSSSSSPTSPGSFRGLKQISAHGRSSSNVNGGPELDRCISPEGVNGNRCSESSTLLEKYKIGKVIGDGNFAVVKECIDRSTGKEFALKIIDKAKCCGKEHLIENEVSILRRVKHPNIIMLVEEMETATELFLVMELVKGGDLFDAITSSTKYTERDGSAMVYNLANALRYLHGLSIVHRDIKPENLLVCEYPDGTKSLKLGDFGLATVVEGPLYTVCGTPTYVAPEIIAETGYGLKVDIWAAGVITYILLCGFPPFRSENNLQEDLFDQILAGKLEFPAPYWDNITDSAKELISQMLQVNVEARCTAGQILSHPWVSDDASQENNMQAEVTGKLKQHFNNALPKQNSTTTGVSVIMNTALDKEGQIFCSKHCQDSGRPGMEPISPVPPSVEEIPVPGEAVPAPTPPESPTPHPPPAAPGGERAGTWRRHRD
Summary of the method: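 KINOMEscan competition binding run by a contract lab. Test compound in 12-point dose response, top concentration 10 μM. Values are the mean of n = 2 biologically independent samples.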

[4] = biological target: BRD4 (Homo sapiens, UniProt O60885); test: BRD4 AlphaScreen assay; type: binding
[5] = tested on: PATU-8988T cells; test: Cell viability, 2D-adherent monolayer culture, PATU-8988T; type: cell-based, human; conditions: 120 h, read-out: PATU-8988T cells 2D monolayer culture IC50
Summary of the method: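 PATU-8988T and PATU-8902 cells were plated at 100 cells/well in 50 μL media, either adherent (2D) or in ultra-low attachment spheroid plates (3D), overnight. Test compound was pin-transferred and cells were incubated 120 h. Viability was read by CellTiter-Glo luminescence after 15 min at room temperature. Data were normalized to DMSO-treated wells per cell line and fitted.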

[6] = biological target: T3, DCLK1-Nluc in HCT116 cells (Homo sapiens, UniProt O15075); test: DCLK1 NanoBRET target engagement assay in HCT116 cells; type: cell-based
T3 sequence (O15075 1-729 isoform O15075-2): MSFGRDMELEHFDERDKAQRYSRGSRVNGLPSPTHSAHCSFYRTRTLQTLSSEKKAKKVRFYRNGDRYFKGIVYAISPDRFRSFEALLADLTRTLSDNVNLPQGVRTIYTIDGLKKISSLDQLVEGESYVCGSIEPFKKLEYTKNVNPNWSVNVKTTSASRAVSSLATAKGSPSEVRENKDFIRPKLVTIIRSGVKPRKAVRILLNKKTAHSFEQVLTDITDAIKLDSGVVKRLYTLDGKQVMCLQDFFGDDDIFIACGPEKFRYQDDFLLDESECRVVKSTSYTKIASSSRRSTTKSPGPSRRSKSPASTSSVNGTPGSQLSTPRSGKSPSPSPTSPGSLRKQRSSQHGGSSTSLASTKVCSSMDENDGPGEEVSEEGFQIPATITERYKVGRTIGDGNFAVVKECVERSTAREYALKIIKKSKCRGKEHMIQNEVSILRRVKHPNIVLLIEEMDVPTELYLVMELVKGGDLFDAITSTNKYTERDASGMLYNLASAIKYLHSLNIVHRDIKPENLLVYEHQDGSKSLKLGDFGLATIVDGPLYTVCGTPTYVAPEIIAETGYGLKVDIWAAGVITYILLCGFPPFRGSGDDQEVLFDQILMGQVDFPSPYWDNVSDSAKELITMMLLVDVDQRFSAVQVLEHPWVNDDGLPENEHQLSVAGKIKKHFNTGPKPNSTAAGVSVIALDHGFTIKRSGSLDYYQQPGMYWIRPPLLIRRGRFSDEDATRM

[7] = biological target: T2, DCLK2; test: 33P-ATP DCLK2 kinase assay; type: biochemical
Summary of the method: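 Radiometric 33P-ATP assay run by a contract lab. […] Test compound in 12-point dose response, top concentration 10 μM. Values are the mean of n = 3 biologically independent samples.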

IC50 ([2]; read-out: DCLK1 binding assay IC50, KINOMEscan)	IC50 ([3]; read-out: DCLK2 binding assay IC50, KINOMEscan)	IC50 ([4]; read-out: BRD4 binding assay IC50, AlphaScreen, Table 1)	IC50 ([6]; read-out: DCLK1 cellular assay IC50, nanoBRET, HCT116 cells)	IC50 ([7]; read-out: DCLK2 kinase assay IC50, 33P-ATP, ATP 100 μM (Km))	SMILES	IC50 ([1]; Homo sapiens, 168 h)	IC50 [2]	IC50 [3]	IC50 [4]	IC50 ([5]; Homo sapiens, PaTu 8988t)	IC50 [6]	IC50 [7]	IC50 ([1]; viability, 7 d, P.R. = partial response)	IC50 ([5]; cell viability, P.R. = partial response)
–	–	–	–	–	COc1cc(N2CCN(C)CC2)ccc1Nc1ncc2c(n1)N(C)c1ccccc1C(=O)N2CC(F)(F)F [DCLK1-IN-1]	0.877 µM	0.0095 µM	0.031 µM	> 10 µM	> 20 µM	0.279 µM	0.103 µM	–	–
1.4 µM	3.6 µM	1.57 µM	1.15 µM	0.385 µM	CCOc1cc(N2CCC(O)CC2)ccc1Nc1ncc2c(n1)N(C)c1ccccc1C(=O)N2C [XMD8-92]	–	–	–	–	–	–	–	> 20 µM	2.02 µM
